In general, MIC refers to the lowest concentration that inhibits growth of the organism. Broadly, the MBC is the lowest tested concentration that kills the bacteria rather than only halting them. Lower therefore signals greater bactericidal potency.

Molecules are shown by their SMILES. In brackets after ≈: the same amount, converted by molar mass. Activity calls are given as the source filed them. No cut-off for these calls is given here.

The test system of assay [1] is Moraxella catarrhalis. The assay can be described thus: Antimicrobial activity against Moraxella catarrhalis clinical isolates incubated for 48 hrs by microdilution broth method. Type of assay: functional. Put shortly:
(§1)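 Stocks in DMSO were diluted at least 10-fold into Mueller-Hinton broth, then 2-fold serially diluted in MH from 500 to 15.6 μg/ml. Bacteria were added, with DMSO-only dilution controls, and incubated at 37 °C for 48 h. Growth was scored at 24 and 48 h. MIC was the lowest concentration with no growth. Run in quadruplicate.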
On the technique in general: In broth dilution the organism is exposed to a series of concentrations in liquid medium.

Assay [2] has as its system Moraxella catarrhalis. Briefly: Bactericidal activity against Moraxella catarrhalis clinical isolates incubated for 48 hrs by microdilution broth method and standard plating method. Type of assay: functional. Put shortly:
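Broth microdilution in Mueller-Hinton broth, 2-fold series from 500 to 15.6 μg/ml, with DMSO-only controls, 37 °C for 48 h. Wells showing no growth were plated (10 μL) on MH agar. MBC was the lowest concentration giving no growth on plating. Run in quadruplicate.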

In assay [3] the test system is Mycobacterium tuberculosis. Briefly: Antimicrobial activity against Mycobacterium tuberculosis H37Rv incubated for 48 hrs by microdilution broth method. Type of assay: functional.
The subject of assay [4] is Staphylococcus aureus. The assay can be described thus: Antimicrobial activity against Staphylococcus aureus ATCC 25923 incubated for 48 hrs by microdilution broth method. In kind it is functional, organism-based. In outline: as §1
Assay [5] has as its system Escherichia coli. The assay can be described thus: Antimicrobial activity against Escherichia coli ATCC 25922 incubated for 48 hrs by microdilution broth method. Type of assay: functional, organism-based. Put shortly:
as §1

The subject of assay [6] is Enterococcus faecalis. Briefly: Antimicrobial activity against Enterococcus faecalis ATCC 29212 incubated for 48 hrs by microdilution broth method. Type of assay: functional, organism-based. Put shortly: as §1
Assay [7] relates to Pseudomonas aeruginosa. The assay can be described thus: Antimicrobial activity against Pseudomonas aeruginosa ATCC 27853 incubated for 48 hrs by microdilution broth method. In kind it is functional, organism-based. Put shortly:
as §1

In assay [8] the test system is Escherichia coli. Briefly: Antimicrobial activity against broad spectrum beta-lactamase producing Escherichia coli MISC 206 incubated for 48 hrs by microdilution broth method. In kind it is functional, organism-based. Put shortly: as §1
The test system of assay [9] is Escherichia coli. The assay can be described thus: Antimicrobial activity against broad spectrum beta-lactamase producing Escherichia coli GB 8 incubated for 48 hrs by microdilution broth method. In kind it is functional, organism-based. In outline: as §1
In assay [10] the test system is Escherichia coli. Briefly: Antimicrobial activity against extended spectrum beta-lactamase producing Escherichia coli MISC 262 incubated for 48 hrs by microdilution broth method. In kind it is functional, organism-based. Put shortly: as §1
Assay [11] has as its system Citrobacter freundii. The assay can be described thus: Antimicrobial activity against extended spectrum beta-lactamase producing Citrobacter freundii Citro 314 incubated for 48 hrs by microdilution broth method. In kind it is functional, organism-based. In outline: as §1
The subject of assay [12] is Klebsiella pneumoniae. Briefly: Antimicrobial activity against AmpC producing Klebsiella pneumoniae MISC 304 incubated for 48 hrs by microdilution broth method. In kind it is functional, organism-based. Put shortly:
as §1

Assay [13] deals with Klebsiella pneumoniae. The assay can be described thus: Antimicrobial activity against AmpC producing Klebsiella pneumoniae KLEB 249 incubated for 48 hrs by microdilution broth method. Type of assay: functional, organism-based. In outline: as §1
The test system of assay [14] is Citrobacter freundii. The assay can be described thus: Antimicrobial activity against AmpC producing Citrobacter freundii CITRO 21 incubated for 48 hrs by microdilution broth method. Type of assay: functional, organism-based. Put shortly: as §1
Assay [15] relates to Stenotrophomonas maltophilia. Briefly: Antimicrobial activity against metallo beta-lactamases producing Stenotrophomonas maltophilia GM24 incubated for 48 hrs by microdilution broth method. Type of assay: functional, organism-based. Put shortly:
as §1

For assay [16], the system named is Acinetobacter baumannii. The assay can be described thus: Antimicrobial activity against extended spectrum beta-lactamase and carbapenemase producing Acinetobacter baumannii L185 incubated for 48 hrs by microdilution broth method. Type of assay: functional, organism-based. In outline: as §1
For assay [17], the system named is Acinetobacter baumannii. The assay can be described thus: Antimicrobial activity against extended spectrum beta-lactamase and carbapenemase producing Acinetobacter baumannii L186 incubated for 48 hrs by microdilution broth method. Type of assay: functional, organism-based. Put shortly:
as §1

For assay [18], the system named is Acinetobacter baumannii. Briefly: Antimicrobial activity against extended spectrum beta-lactamase and carbapenemase producing Acinetobacter baumannii L187 incubated for 48 hrs by microdilution broth method. Type of assay: functional, organism-based. Put shortly:
as §1

The subject of assay [19] is Klebsiella pneumoniae. Briefly: Antimicrobial activity against extended spectrum beta-lactamase and carbapenemase producing Klebsiella pneumoniae KPC L133 incubated for 48 hrs by microdilution broth method. In kind it is functional, organism-based. Put shortly: as §1
The test system of assay [20] is Klebsiella pneumoniae. Briefly: Antimicrobial activity against extended spectrum beta-lactamase and carbapenemase producing Klebsiella pneumoniae ESBL L174 incubated for 48 hrs by microdilution broth method. In kind it is functional, organism-based. Put shortly: as §1
Assay [21] deals with Escherichia coli. Briefly: Antimicrobial activity against extended spectrum beta-lactamase and carbapenemase producing Escherichia coli ESBL L108 incubated for 48 hrs by microdilution broth method. In kind it is functional, organism-based. Put shortly:
as §1

Assay [22] has as its system Escherichia coli. Briefly: Antimicrobial activity against extended spectrum beta-lactamase and carbapenemase producing Escherichia coli ESBL L109 incubated for 48 hrs by microdilution broth method. Type of assay: functional, organism-based. In outline:
as §1

With `O=C1CC(Sc2ccccc2F)N1C(=O)NCc1ccccc1` (racemic), the MIC in assay [1] was 25 µg/mL (≈ 75.7 µM); in assay [3], 3.13 µg/mL (≈ 9.47 µM). For the same compound, in assay [2], the MBC is 50 µg/mL (≈ 151 µM). For the same compound, the MIC result in assay [4], in [5], in assay [6], in [7], in assay [8] and in [9] was “inactive” in each case. Also, the MIC result in assay [10], in [11], in [12], in assay [13], in [14] and in [15] was “inactive” throughout. For the same compound, the MIC entry in assay [16], in assay [17], in assay [18], in [19], in assay [20] and in assay [21] was “inactive” in each case. Moreover, the MIC result in assay [22] is “inactive”.

In the case of `O=C1CC(Sc2ccc(F)cc2)N1C(=O)NCc1ccccc1` (racemic), the minimal inhibitory concentration (MIC) was 25 µg/mL (≈ 75.7 µM) in assay [1] and 6.25 µg/mL (≈ 18.9 µM) in [3]. This compound also registered a minimal bactericidal concentration (MBC) in assay [2] of 25 µg/mL (≈ 75.7 µM). In addition, the MIC result in assay [4], in [5], in assay [6], in assay [7], in assay [8] and in assay [9] was “inactive” each time. For the same compound, the MIC entry in assay [10], in assay [11], in [12], in assay [13], in [14] and in [15] was “inactive” in each case. In addition, the MIC entry in assay [16], in [17], in [18], in assay [19], in [20] and in assay [21] was “inactive” throughout. Moreover, the MIC result in assay [22] is “inactive”.

In the case of `O=C1CC(Sc2cccc(F)c2)N1C(=O)NCc1ccccc1` (racemic), the MIC in assay [1] is 25 µg/mL (≈ 75.7 µM). In assay [2], the minimal bactericidal concentration (MBC) came to 100 µg/mL (≈ 303 µM). The MIC entry in assay [4], in assay [5], in assay [6], in [7], in [8] and in assay [9] was “inactive” each time. The MIC result in [10], in [11], in [12], in assay [13], in assay [14] and in assay [15] was “inactive” in each case. In addition, the MIC result in assay [16], in [17], in [18], in assay [19], in assay [20] and in assay [21] was “inactive” each time. Moreover, the MIC result in [22] is “inactive”.

Take `O=C1CC(Sc2ccccc2)N1C(=O)NCc1ccccc1` (racemic): the MIC was determined as 12.5 µg/mL (≈ 40 µM) in assay [1] and 6.25 µg/mL (≈ 20 µM) in [3]. For the same compound, the MBC in [2] worked out at 12.5 µg/mL (≈ 40 µM). Further, the MIC entry in [4], in [5], in assay [6], in assay [7], in assay [8] and in assay [9] was “inactive” each time. The MIC entry in assay [10], in assay [11], in assay [12], in assay [13], in [14] and in [15] was “inactive” in each case. Further, the MIC entry in assay [16], in assay [17], in [18], in assay [19], in assay [20] and in assay [21] was “inactive” each time. Moreover, the MIC entry in [22] was “inactive”.

Regarding `O=C1CC(Sc2cc(C(F)(F)F)cc(C(F)(F)F)c2)N1C(=O)NCc1ccccc1` (racemic), the MIC in assay [1] and in assay [3] was 6.25 µg/mL (≈ 13.9 µM) in each case. The same compound showed an MBC in [2] of 6.25 µg/mL (≈ 13.9 µM). The MIC entry in [4], in [5], in [6], in assay [7], in assay [8] and in [9] was “inactive” each time. For the same compound, the MIC entry in assay [10], in assay [11], in assay [12], in [13], in assay [14] and in [15] was “inactive” each time. Besides, the MIC entry in [16], in assay [17], in assay [18], in assay [19], in assay [20] and in [21] was “inactive” each time. Besides, the MIC entry in assay [22] is “inactive”.

For `O=C1CC(Sc2ccc(C(F)(F)F)cc2)N1C(=O)NCc1ccccc1` (racemic), the figures for the MIC in assay [1] and in assay [3] were 1.62 µg/mL (≈ 4.27 µM) and 12.5 µg/mL (≈ 32.9 µM), respectively. In addition, the MBC in assay [2] is 12.5 µg/mL (≈ 32.9 µM). Also, the MIC result in [4], in [5], in assay [6], in [7], in assay [8] and in [9] was “inactive” throughout. The MIC entry in [10], in assay [11], in [12], in assay [13], in [14] and in assay [15] was “inactive” in each case. The MIC result in assay [16], in [17], in [18], in assay [19], in [20] and in assay [21] was “inactive” throughout. Besides, in assay [22], the MIC entry is “inactive”.

As to `O=C1CC(Sc2ccc(F)c(F)c2)N1C(=O)NCc1ccccc1` (racemic), the MIC is 12.5 µg/mL (≈ 35.9 µM) in [1] and 6.25 µg/mL (≈ 17.9 µM) in [3]. Besides, in assay [2], the minimum bactericidal concentration (MBC) was found to be 25 µg/mL (≈ 71.8 µM). The MIC entry in assay [4], in [5], in assay [6], in assay [7], in assay [8] and in assay [9] was “inactive” each time. Also, the MIC result in assay [10], in [11], in assay [12], in assay [13], in assay [14] and in [15] was “inactive” each time. Also, the MIC entry in assay [16], in [17], in assay [18], in assay [19], in assay [20] and in [21] was “inactive” throughout. Besides, in [22], the MIC result is “inactive”.

Take `O=C1CC(Sc2cccc(C(F)(F)F)c2)N1C(=O)NCc1ccccc1` (racemic): the MIC in assay [1] was determined as 3.12 µg/mL (≈ 8.22 µM); in assay [3], 25 µg/mL (≈ 65.7 µM). Further, in [2], the MBC was determined as 6.25 µg/mL (≈ 16.4 µM). The MIC result in assay [4], in [5], in [6], in assay [7], in assay [8] and in assay [9] was “inactive” in each case. Besides, the MIC result in assay [10], in [11], in assay [12], in assay [13], in assay [14] and in assay [15] was “inactive” throughout. Besides, the MIC result in [16], in assay [17], in assay [18], in assay [19], in assay [20] and in [21] was “inactive” throughout. The MIC result in [22] is “inactive”.

These data come from ChEMBL document CHEMBL3392996, “Non-transpeptidase binding arylthioether β-lactams active against Mycobacterium tuberculosis and Moraxella catarrhalis” (2015).
